Measured values as given in ChEMBL document CHEMBL3994580, “A novel class of α-glucosidase and HMG-CoA reductase inhibitors from Ganoderma leucocontextum and the anti-diabetic properties of ganomycin I in KK-Ay mice” (Eur J Med Chem, 2017).
Activity calls are given as the source filed them. No cut-off for these calls is given here.

Tests used:
[1] = target: T1, 3-hydroxy-3-methylglutaryl-coenzyme A reductase (Sus scrofa, UniProt Q1W675); test: (§1) Inhibition of HMG-CoA reductase in pig liver microsomes using HMG-CoA as substrate preincubated for 5 mins followed by NADPH addition measured after 15 mins by colorimetric method
T1 sequence (Q1W675 whole entry): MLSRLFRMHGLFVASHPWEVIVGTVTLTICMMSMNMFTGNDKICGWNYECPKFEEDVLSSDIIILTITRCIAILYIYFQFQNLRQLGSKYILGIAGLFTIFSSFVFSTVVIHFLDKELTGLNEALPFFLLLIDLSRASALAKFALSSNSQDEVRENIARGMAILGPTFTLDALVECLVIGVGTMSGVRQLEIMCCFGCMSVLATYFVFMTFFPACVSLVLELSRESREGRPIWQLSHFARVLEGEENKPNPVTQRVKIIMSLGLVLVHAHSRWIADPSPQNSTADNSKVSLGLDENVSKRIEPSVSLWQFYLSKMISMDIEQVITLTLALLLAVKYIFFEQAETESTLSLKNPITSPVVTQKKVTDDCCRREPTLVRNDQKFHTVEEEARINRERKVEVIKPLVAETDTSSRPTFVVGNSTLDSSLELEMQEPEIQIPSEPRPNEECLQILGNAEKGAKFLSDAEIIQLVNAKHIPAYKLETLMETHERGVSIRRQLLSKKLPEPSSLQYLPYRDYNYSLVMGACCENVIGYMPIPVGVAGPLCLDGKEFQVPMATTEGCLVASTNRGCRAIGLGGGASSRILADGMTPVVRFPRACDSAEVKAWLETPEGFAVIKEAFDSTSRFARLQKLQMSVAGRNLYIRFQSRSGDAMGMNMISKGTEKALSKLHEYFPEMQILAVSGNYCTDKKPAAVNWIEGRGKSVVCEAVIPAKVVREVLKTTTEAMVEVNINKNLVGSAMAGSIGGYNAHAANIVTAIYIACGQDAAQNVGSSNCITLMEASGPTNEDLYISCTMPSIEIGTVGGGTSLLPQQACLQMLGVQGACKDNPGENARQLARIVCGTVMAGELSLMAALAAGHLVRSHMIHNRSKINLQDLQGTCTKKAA
Method in brief: (§2)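 HMG-CoA reductase activity followed by absorbance at 340 nm. Blank had potassium phosphate buffer instead of enzyme, and control had buffer instead of compound. Percent inhibition calculated from blank-corrected OD.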

[2] = target: T2, 3-hydroxy-3-methylglutaryl-coenzyme A reductase (Sus scrofa) (UniProt Q1W675); test: as §1; method in brief: as §2
T2 sequence (whole entry): T1 sequence (Q1W675 whole entry)

Mus musculus [3] = test: Acute toxicity in mouse assessed as effect on behavior up to 3 g/kg, po up to 14 days; details: in vivo, 336 h
Saccharomyces cerevisiae = test: Non-competitive inhibition of baker's yeast alpha-glucosidase using varying levels of p-nitrophenyl alpha-D-glucopyranoside as substrate preincubated for 10 mins followed by substrate addition measured for 15 mins by Lineweaver-Burk plot analysis
Method in brief: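 Kinetics with inhibitor at 0.3 to 1 μM against α-glucosidase. pNPG at 2, 4, 6 and 8 μM. Initial velocities measured with and without inhibitor, and inhibition type assigned from Michaelis-Menten and Lineweaver-Burk plots.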

Mus musculus [4] = test: Antidiabetic activity in KK-Ay diabetic mouse model assessed as reduction in blood glucose level at 5 mg/kg/day administered via oral gavage once daily measured on day 19 at 30 to 60 mins post insulin challenge by insulin tolerance test; assay type: functional, organism-based
Method in brief: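 ITT on day 19 of treatment: after 4 h fasting, insulin 0.6 U·kg-1 given intraperitoneally. Glycaemia was sampled from the tail tip before and at set times after injection, and the AUC was computed. Mean ± SEM, n = 8.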

Mus musculus [5] = test: Acute toxicity in mouse assessed as effect on sleep up to 3 g/kg, po up to 14 days; details: in vivo, 336 h
Mus musculus [6] = test: Acute toxicity in mouse assessed as changes in nature of urine up to 3 g/kg, po up to 14 days; details: in vivo, 336 h
[7] = target: T2, 3-hydroxy-3-methylglutaryl-coenzyme A reductase (Sus scrofa); test: Non-competitive inhibition of HMG-CoA reductase in pig liver microsomes using varying levels of HMG-CoA as substrate preincubated for 5 mins followed by NADPH addition measured after 15 mins by Lineweaver-Burk plot analysis
Method in brief: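 HMG-CoA reductase kinetics: inhibitor at 5 to 20 μM, HMG-CoA at 2, 4, 6 and 8 μM. Initial velocities with and without inhibitor analysed by Lineweaver-Burk double-reciprocal plots.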

Mus musculus [8] = test: Antidiabetic activity in KK-Ay diabetic mouse model assessed as reduction in blood glucose level at 5 mg/kg/day administered via oral gavage once daily for 21 days measured at 30 to 60 mins post glucose challenge by oral glucose tolerance test; assay type: functional, organism-based
Method in brief: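 OGTT on day 21 of daily gavage dosing in KK-Ay mice. Blood glucose read at time points including 30 and 60 min, and the AUC was calculated. Mean ± SEM, n = 8.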

Mus musculus [9] = test: Hypolipidemic activity in KK-Ay diabetic mouse model assessed as reduction in serum triglyceride level at 1 to 5 mg/kg/day administered via oral gavage once daily for 21 days; assay type: functional, organism-based
Method in brief: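 Male KK-Ay mice (8 weeks old) on high-fat diet with water ad libitum, dosed by gavage once daily for 21 days (1 or 5 mg/kg test; rosiglitazone 10 mg/kg); female C57BL/6J mice as normal controls. Blood collected at study end. Serum lipids, insulin and glucose measured per cited method. ISI calculated from fasting blood glucose and fasting insulin. Mean ± SEM, n = 7-8.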

Mus musculus [10] = test: Toxicity in KK-Ay diabetic mouse model assessed as decrease in body weight at 1 to 5 mg/kg/day administered via oral gavage once daily measured every 3 days post two weeks of compound treatment; assay type: organism-based; details: in vivo, 72 h
Method in brief: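 In high-fat-fed KK-Ay mice gavaged once daily for 21 days, individual body weight and cage food consumption were recorded every 3 days. Mean ± SEM, n = 8.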

CC(C)=CCC/C(C)=C/CCC1=C[C@H](c2cc(O)ccc2O)OC1=O
IC50 [1]: 12.3 µM
inhibition [2]: Dose-dependent effect
Activity (Mus musculus [3]): Non-Toxic
inhibition (Saccharomyces cerevisiae): Active
Activity (Mus musculus [4]): Active
Activity (Mus musculus [5]): Non-Toxic
Activity (Mus musculus [6]): Non-Toxic
inhibition [7]: Active
Activity (Mus musculus [8]): Active
Activity (Mus musculus [9]): Active
Activity (Mus musculus [10]): Toxic
